Reference: ChEMBL document CHEMBL1667749, “Design & synthesis of N'-[substituted] pyridine-4-carbohydrazides as potential anticonvulsant agents” (Eur J Med Chem, 2011)
Activity calls are given as the source filed them. No cut-off for these calls is given here.

Experiments:
Mus musculus [1] = test: Anticonvulsant activity in ip dosed albino CF-1 mouse assessed as dose required to protect against maximal electroshock-induced seizures after 2 hrs; format: functional
Method in brief: (§1)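 Male CF-1 mice (18–25 g), i.p. in 0.5% methyl cellulose at 30, 100 and 300 mg/kg; MES: 60 Hz, 50 mA, 0.2 s through tetracaine-primed corneal electrodes; protection = abolished hind limb tonic extension. Value given as minimum dose active in half or more of mice.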

Mus musculus [2] = test: Neurotoxicity in ip dosed albino CF-1 mouse assessed as dose required to cause motor impairment after 4 hrs by rotarod test; format: toxicity, organism-based; settings: in vivo
Method in brief: (§2)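 Minimal motor impairment in male CF-1 mice by rotorod after i.p. dosing; toxic if animal falls off rotating rod 3 times within 1 min. Screen doses 30, 100, 300 mg/kg; quantitative TD50 (95% confidence interval) determined at time of peak effect.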

Mus musculus [3] = test: Anticonvulsant activity in albino CF-1 mouse assessed as protection against subcutaneous metrazol-induced seizures at 300 mg/kg, ip after 0.5 hrs; format: functional, organism-based; parameters: dose 300 mg/kg
Method in brief: (§3)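 Male CF-1 mice, i.p. at 30, 100, 300 mg/kg in 0.5% methyl cellulose; metrazol dose convulsing 97% of animals injected s.c. in midline neck fold, mice isolated and watched 30 min; protected if no 3–5 s clonic spasm episode of limbs, jaws or vibrissae.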

Mus musculus [4] = test: Anticonvulsant activity in ip dosed albino CF-1 mouse assessed as dose required to protect against maximal electroshock-induced seizures after 0.5 hrs; format: functional; method in brief: as §1
Mus musculus [5] = test: Anticonvulsant activity in albino CF-1 mouse assessed as protection against subcutaneous metrazol-induced seizures at 300 mg/kg, ip after 4 hrs; format: functional, organism-based; parameters: dose 300 mg/kg; method in brief: as §3
Mus musculus [6] = test: Anticonvulsant activity in ip dosed albino CF-1 mouse assessed as dose required to protect against maximal electroshock-induced seizures after 4 hrs; format: functional; method in brief: as §1
Mus musculus [7] = test: Neurotoxicity in ip dosed albino CF-1 mouse assessed as dose required to cause motor impairment after 0.5 hrs by rotarod test; format: toxicity, organism-based; settings: in vivo; method in brief: as §2
Mus musculus [8] = test: Anticonvulsant activity in albino CF-1 mouse assessed as protection against maximal electroshock-induced seizures at 300 mg/kg, ip after 0.5 hrs; format: functional, organism-based; parameters: dose 300 mg/kg; method in brief: as §1
Mus musculus [9] = test: Anticonvulsant activity in albino CF-1 mouse assessed as protection against maximal electroshock-induced seizures at 300 mg/kg, ip after 2 hrs; format: functional, organism-based; parameters: dose 300 mg/kg; method in brief: as §1
Mus musculus [10] = test: Anticonvulsant activity in ip dosed albino CF-1 mouse assessed as dose required to protect against subcutaneous metrazol-induced seizures after 0.5 hrs; format: functional
Method in brief: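 Male albino CF-1 mice (18-25 g) received i.p. compound suspended in 0.5% methyl cellulose at 30, 100 and 300 mg/kg. Metrazol at a dose convulsing 97% of animals was given s.c. in the midline neck fold, and mice were observed 30 min in isolation. A clonic spasm of about 3-5 s was the end point. The value is the minimum dose protecting half or more of the mice.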

Mus musculus [11] = test: Neurotoxicity in albino CF-1 mouse assessed as motor impairment at 300 mg/kg, ip after 0.5 hrs by rotarod test; format: toxicity, organism-based; parameters: dose 300 mg/kg, route intraperitoneal; settings: in vivo; method in brief: as §2
Mus musculus [12] = test: Neurotoxicity in albino CF-1 mouse assessed as motor impairment at 300 mg/kg, ip after 4 hrs by rotarod test; format: toxicity, organism-based; parameters: dose 300 mg/kg, route intraperitoneal; settings: in vivo; method in brief: as §2
Mus musculus [13] = test: Anticonvulsant activity in albino CF-1 mouse assessed as protection against maximal electroshock-induced seizures at 300 mg/kg, ip after 4 hrs; format: functional, organism-based; parameters: dose 300 mg/kg; method in brief: as §1

O=C1NC(=O)C(c2ccccc2)(c2ccccc2)N1 [PHENYTOIN]
Activity (Mus musculus [1]): 30 mg/kg | Activity (Mus musculus [2]): 100 mg/kg | Activity (Mus musculus [3]): inactive | Activity (Mus musculus [4]): 30 mg/kg | Activity (Mus musculus [5]): inactive | Activity (Mus musculus [6]): 30 mg/kg | Activity (Mus musculus [7]): 100 mg/kg

CCCC(CCC)C(=O)[O-].[Na+] [VALPROATE SODIUM]
Activity (Mus musculus [8]): inactive | Activity (Mus musculus [9]): inactive | Activity (Mus musculus [10]): 300 mg/kg | Activity (Mus musculus [5]): inactive | Activity (Mus musculus [11]): Non-toxic | Activity (Mus musculus [12]): Non-toxic | Activity (Mus musculus [13]): inactive
